Data reported in ChEMBL document CHEMBL3399938, “Chemopreventive flavonoids from Millettia pulchra Kurz var-laxior (Dunn) Z.Wei (Yulangsan) function as Michael reaction acceptors” (Bioorg Med Chem Lett, 2015).

Biological target: NAD(P)H dehydrogenase [quinone] 1 (Mus musculus) (UniProt Q64669)
Sequence (Q64669 whole entry): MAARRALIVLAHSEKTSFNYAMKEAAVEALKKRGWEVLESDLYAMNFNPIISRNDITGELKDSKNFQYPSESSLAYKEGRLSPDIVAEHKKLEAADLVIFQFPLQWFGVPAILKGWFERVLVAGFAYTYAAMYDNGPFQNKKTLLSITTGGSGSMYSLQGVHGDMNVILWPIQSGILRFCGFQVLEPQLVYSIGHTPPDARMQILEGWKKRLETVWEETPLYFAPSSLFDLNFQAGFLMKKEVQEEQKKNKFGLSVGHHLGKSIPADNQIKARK
Assay: Induction of NQO1 activity in mouse Hepa-1c1c7 cells assessed as induction ratio at 20 uM after 48 hr by NADPH-dependent MTT assay relative to control
Assay type: cell-based
Conditions: not given
Method in brief: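 Hepa 1c1c7 cells were seeded at 1 × 10^4 cells/mL in α-MEM with 10% FBS, grown 24 h (5% CO2, 37 °C), then exposed to sample for 24 h. Lysis used 0.8% digitonin in 2 mM EDTA (pH 7.8) for 10 min at 37 °C. A menadione/NADP/glucose-6-phosphate dehydrogenase mix with 0.72 mM MTT was added, then read at 590 nm after 3 min shaking. IR = NQO1 activity of sample-treated over DMSO-treated cells; mean ± SE of three independent experiments.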
For `COc1cc2c(c3oc(-c4ccccc4)cc(=O)c13)C=CC(C)(C)O2` [CANDIDIN], the Ratio was 2.02. `CC1(C)C=Cc2c(ccc(C(=O)/C=C/c3ccccc3)c2O)O1` [LONCHOCARPIN] showed a Ratio of 1.7. Molecule `O=c1cc(-c2ccccc2)oc2c1ccc1occc12` [LANCEOLATIN B] has a Ratio of 1.64. `COc1c(C(=O)/C=C(\O)c2ccccc2)ccc2occc12` [PONGAMOL] gave a Ratio of 1.69. `CC1(C)C=Cc2c(ccc3c(=O)cc(-c4ccccc4)oc23)O1` gave a Ratio of 1.6. Work on `COc1c(-c2ccccc2)oc2c(ccc3occc32)c1=O` [KARANJIN] yielded a Ratio of 1.57. Work on `COc1c(C(=O)/C=C(\O)c2ccccc2)ccc2c1C=CC(C)(C)O2` yielded a Ratio of 1.9. In the case of `COc1cc2c(c(O)c1C(=O)/C=C/c1ccccc1)C=CC(C)(C)O2`, the Ratio is reported as 2.14. In the case of `O=C(/C=C/c1ccccc1)c1ccc2occc2c1O`, the Ratio is reported as 1.75. For `COc1c(C(=O)/C=C/c2ccccc2)ccc2occc12`, the Ratio was 2.01. Work on `CC1(C)C=Cc2c(ccc3c2OC(c2ccccc2)CC3=O)O1` (centres undefined) yielded a Ratio of 1.54. With `COc1cc2c(=O)cc(-c3ccccc3)oc2c2c1OC(C)(C)C=C2` the Ratio was 1.4. For `COc1c(C(=O)C[C@@H](OC)c2ccccc2)ccc2occc12`, the Ratio was 2.07. `O=c1c2c(oc3c1ccc1occc13)-c1ccccc1OC2` showed a Ratio of 1.67. With `CC1(C)C=Cc2c(c(O)cc3c(=O)cc(-c4ccccc4)oc23)O1` the Ratio was 2.14.

Test system: not listed separately
Assay: Cytotoxicity against mouse Hepa-1c1c7 cells assessed as cell viability at 10 uM […]
Assay type: functional
Conditions: read-out: Activity
Method in brief: (§1)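 Hepa 1c1c7 cells were seeded at 1 × 10^4 cells/mL in α-MEM with 10% FBS and 0.1% penicillin–streptomycin, then grown 24 h at 37 °C in 5% CO2. Medium was replaced with fresh medium containing sample for another 24 h. Cells were then stained with 0.2% crystal violet in 2% ethanol for 10 min, washed and dried. Bound dye was dissolved in 0.5% SDS in 50% ethanol and read at 595 nm.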
`O=c1cc(-c2ccc(Br)cc2)oc2ccccc12` gave a viability at 10 µM of 109%.

Test system: not listed separately
Assay: Retention time of the compound by UPLC analysis
Assay type: physicochemical
Conditions: in the assay text read “preparative reverse-phase HPLC” for “UPLC”
`COc1cc2c(c(O)c1C(=O)/C=C/c1ccccc1)C=CC(C)(C)O2` showed a Retention_time of 131 min. In the case of `O=C(/C=C/c1ccccc1)c1ccc2occc2c1O`, the Retention_time is reported as 58 min.

Biological target: NAD(P)H dehydrogenase [quinone] 1 (Mus musculus) (UniProt Q64669)
Assay: Induction of NQO1 activity in mouse Hepa-1c1c7 cells assessed as induction ratio at 10 uM […] by NADPH-dependent MTT assay relative to control
Assay type: cell-based
Conditions: not given
`O=c1cc(-c2ccc(Br)cc2)oc2ccccc12` showed a Ratio of 2.17.

Test system: not listed separately
Assay: Cytotoxicity against mouse Hepa-1c1c7 cells assessed as cell viability at 20 uM […]
Assay type: functional
Conditions: read-out: Activity
Method in brief: as §1
`COc1cc2c(c3oc(-c4ccccc4)cc(=O)c13)C=CC(C)(C)O2` [CANDIDIN] showed a viability at 20 µM of 79%. Molecule `CC1(C)C=Cc2c(ccc(C(=O)/C=C/c3ccccc3)c2O)O1` [LONCHOCARPIN] has a viability at 20 µM of 84%. `O=c1cc(-c2ccccc2)oc2c1ccc1occc12` [LANCEOLATIN B] gave a viability at 20 µM of 100%. With `COc1c(C(=O)/C=C(\O)c2ccccc2)ccc2occc12` [PONGAMOL] the viability at 20 µM was 78%. Work on `CC1(C)C=Cc2c(ccc3c(=O)cc(-c4ccccc4)oc23)O1` yielded a viability at 20 µM of 99%. In the case of `COc1c(-c2ccccc2)oc2c(ccc3occc32)c1=O` [KARANJIN], the viability at 20 µM is reported as 100%. With `COc1c(C(=O)/C=C(\O)c2ccccc2)ccc2c1C=CC(C)(C)O2` the viability at 20 µM was 77%. `COc1cc2c(c(O)c1C(=O)/C=C/c1ccccc1)C=CC(C)(C)O2` gave a viability at 20 µM of 83%. Molecule `O=C(/C=C/c1ccccc1)c1ccc2occc2c1O` has a viability at 20 µM of 90%. In the case of `COc1c(C(=O)/C=C/c2ccccc2)ccc2occc12`, the viability at 20 µM is reported as 81%. `CC1(C)C=Cc2c(ccc3c2OC(c2ccccc2)CC3=O)O1` (centres undefined) showed a viability at 20 µM of 114%. `COc1cc2c(=O)cc(-c3ccccc3)oc2c2c1OC(C)(C)C=C2` gave a viability at 20 µM of 106%. Work on `COc1c(C(=O)C[C@@H](OC)c2ccccc2)ccc2occc12` yielded a viability at 20 µM of 92%. With `O=c1c2c(oc3c1ccc1occc13)-c1ccccc1OC2` the viability at 20 µM was 97%. For `CC1(C)C=Cc2c(c(O)cc3c(=O)cc(-c4ccccc4)oc23)O1`, the viability at 20 µM was 71%.
